Consider 76 compounds from ChEMBL document CHEMBL1128252, “Synthesis and anti-HIV-1 activity of 4,5,6,7-tetrahydro-5-methylimidazo [4,5,1-jk][1,4]benzodiazepin-2(1H)-one (TIBO) derivatives. 3” (J Med Chem, 1995).

Structures are written as SMILES.

The subject of the first assay is MT4. The assay is described as follows: Effective concentration of compound required to achieve 50% protection of MT-4 cells against the cytopathic effect of HIV-1 number of experiments = 20. It counts as functional, cell-based. To be noted: Homo sapiens. The method in brief:
(§1)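 MT-4 cells infected with HIV-1 and incubated with a range of compound concentrations. Viable cells were counted 5 days post-infection by MTT staining. IC50 is the concentration protecting 50% of cells from virus-induced cytopathic effect. Values are means over n assays, where n varies per compound.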
(In general: Damage to the host cells serves as the signal in cytopathic effect assays.)
On to `CC(C)=CCN1Cc2c(Cl)ccc3nc(S)n(c23)C[C@H]1C`, for which inhibition was half-maximal at 5 nM (IC50).

The subject of another assay is MT4. In words: Effective concentration of compound required to achieve 50% protection of MT-4 cells against the cytopathic effect of HIV-1 number of experiments = 4. To be noted: Homo sapiens. It is filed as functional, cell-based. The procedure, abridged:
as §1
On to `C=C(C)CN1Cc2cccc3[nH]c(=O)n(c23)CC1CC` (stereo not drawn), for which the IC50 – broadly, the concentration that gives 50% inhibition – was above 50 µM.

Compound `CCCN1C(=O)c2cccc3nc(O)n(c23)CC1C` (stereo not drawn) gave an IC50 above 250 µM.

For the next assay, the system named is Human immunodeficiency virus 1. The assay is described as follows: (§2) Effective concentration required to achieve 50% protection of MT-4 cells against the cytopathic effect of HIV-1. It counts as functional, organism-based. To be noted: Human immunodeficiency virus 1, MT4. The procedure, abridged: as §1
For `CC1Cn2c(O)nc3cccc(c32)CN1` (stereo not drawn), the IC50 was above 250 µM. The same measure, in the same setting: the same measure for `C=C(C)CN1Cc2cccc3nc(S)n(c23)C[C@H]1C`: 0.026 µM; for `CC(C)=CCN1Cc2cccc3nc(O)n(c23)C[C@@H]1C(C)C`: above 10 µM; for `Oc1nc2cccc3c2n1CC(c1ccccc1)NC3` (stereo not drawn): above 250 µM.

Take `C=C(C)CN1Cc2cccc3nc(O)n(c23)CC1c1ccccc1` (stereo not drawn): the IC50 was above 10 µM. On the same count and under the same terms, the same measure for `CCCN1Cc2cccc3[nH]c(=O)n(c23)C(C(C)C)C1` (stereo not drawn): 73.3 µM; for `CCCN1CCn2c(=O)[nH]c3cccc(c32)C1C` (stereo not drawn): above 83 µM.

In turn, `CC(C)=CCN1CCn2c(S)nc3cc(Cl)c4c(c32)C1CC4` (stereo not drawn) showed an IC50 above 2 µM. The same measure, in the same setting: the same measure for `CC(C)=CCN1[C@H](C)Cn2c(=S)[nH]c3cc(Cl)cc(c32)[C@H]1C`: 0.48 µM; for `CCCN1Cc2cccc3nc(O)n(c23)C(c2ccccc2)C1` (stereo not drawn): above 250 µM; for `CC(C)=CCN1CCn2c(S)nc3cc(Cl)cc(c32)C1CC(C)C` (stereo not drawn): above 2 µM. Still for that read-out and setting: the same measure for `CC(C)=CCN1Cc2cc(Cl)cc3nc(O)n(c23)C[C@@H]1C(C)C`: above 10 µM. Still for that read-out and setting: the same measure for `CC(C)=CCN1CCn2c(O)nc3cc(Cl)cc(c32)C1CC(C)C` (stereo not drawn): above 2 µM; for `CC1(C)Cn2c(O)nc3cccc(c32)CN1`: above 250 µM; for `CC(C)=CCN1[C@@H](C)Cn2c(S)nc3cc(Cl)cc(c32)[C@@H]1C`: above 10 µM.

`C/C=C1/CC2Cn3c(S)nc4cc(Cl)cc(c43)CN2C1` (stereo not drawn) came in with a 50% inhibitory concentration (IC50) of 3.76 µM.

The compound `C=C1CC2Cn3c(S)nc4cc(Cl)cc(c43)CN2C1` (stereo not drawn) had an IC50 above 10 µM. The same measure, in the same setting: the same measure for `Sc1nc2cc(Cl)cc3c2n1CCN1CCCC31` (stereo not drawn): above 2 µM. The same measure, in the same setting: the same measure for `CC(C)=CCN1[C@H](C)Cn2c(=O)[nH]c3cc(Cl)cc(c32)[C@H]1C`: 0.23 µM. Same read-out and setting: the same measure for `C=C(C)CN1Cc2cccc3nc(O)n(c23)C(c2ccccc2)C1` (stereo not drawn): above 250 µM.

Consider `CC(C)C1Cn2c(O)nc3cccc(c32)CN1` (stereo not drawn), for which the IC50 was above 250 µM. Still for that read-out and setting: the same measure for `CC(C)=CCN1CCn2c(=S)[nH]c3cc(Cl)cc(c32)C1C` (stereo not drawn): 0.023 µM; for `CC(C)=CCN1Cc2cccc3nc(O)n(c23)C(C)C1C` (stereo not drawn): 56.7 µM; for `CC(C)=CCN1CCn2c(=O)[nH]c3cc(Cl)cc(c32)C1C` (stereo not drawn): 0.16 µM. As for `C=C(C)CN1Cc2cccc3[nH]c(=O)n(c23)CC1(C)C`, half-maximal inhibition (IC50) required 23.1 µM. Still for that read-out and setting: the same measure for `CC1NCCn2c(O)nc3cccc1c32` (stereo not drawn): above 250 µM; for `O=C1Nc2ccccc2-n2c(S)nc3cccc1c32`: above 250 µM.

With `CCCN1Cc2cc(Cl)cc3[nH]c(=S)n(c23)C(=O)C1C` (stereo not drawn), the IC50 was above 50 µM. On the same count and under the same terms, the same measure for `CC(C)=CCN1Cc2cc(Cl)cc3nc(S)n(c23)C[C@H]1C(C)C`: above 10 µM; for `C[C@@H]1Cn2c(S)nc3cccc(c32)CN1CC1CC1`: 0.06 µM; for `Oc1nc2cccc3c2n1CC1CCCN1C3` (stereo not drawn): above 250 µM. On to `Oc1nc2cccc3c2n1C(c1ccccc1)CNC3` (stereo not drawn), for which the IC50 was above 250 µM. The same measure, in the same setting: the same measure for `CC(C)=CCN1CCn2c(S)nc3cccc(c32)C1c1ccccc1` (stereo not drawn): above 2 µM. The same measure, in the same setting: the same measure for `CC(C)=CCN1C(C)Cn2c(=S)[nH]c3cccc(c32)C1C` (stereo not drawn): 1.15 µM; for `C=C(C)CN1Cc2cccc3nc(O)n(c23)C[C@@H]1C(C)C`: above 10 µM; for `CC(C)=CCN1Cc2cccc3nc(S)n(c23)C[C@@H]1C(C)C`: above 10 µM.

For the compound `C[C@@H]1Cn2c(S)nc3cc(Cl)cc(c32)CN1CC1CC1`, the half-inhibitory concentration (IC50) stood at 0.034 µM. The same measure, in the same setting: the same measure for `CC(C)=CCN1[C@@H](C)Cn2c(=O)[nH]c3cc(Cl)cc(c32)[C@@H]1C`: above 5 µM; for `CCC1Cn2c(O)nc3cccc(c32)CN1` (stereo not drawn): above 250 µM. `S=c1[nH]c2cc(Cl)cc3c2n1CCN1CCCCC31` (stereo not drawn) gave a concentration for half-maximal inhibition (IC50) above 2 µM.

On to `C=C(C)CN1Cc2cc(Cl)cc3[nH]c(=S)n(c23)[C@@H](C)C1`, for which half-maximal inhibition (IC50) required 0.67 µM. `CC1CNCc2cccc3nc(O)n1c23` (stereo not drawn) registered an IC50 above 250 µM. `CC(C)[C@H]1Cn2c(O)nc3cc(Cl)cc(c32)CN1` showed an IC50 above 10 µM.

On to `CCCN1CCn2c(=S)[nH]c3cccc(c32)C1C` (stereo not drawn), for which the IC50 was 2.43 µM. With `CC(C)=CCN1CCn2c(=S)[nH]c3cccc(c32)C1C` (stereo not drawn), the IC50 came out at 0.078 µM. `CC(C)=CCN1Cc2cccc3[nH]c(=S)n(c23)C(C)C1C` (stereo not drawn) yielded an IC50 of 14.3 µM. In the case of `C=C(C)CN1Cc2cccc3[nH]c(=O)n(c23)C(C)C1` (stereo not drawn), the IC50 came out at 32.1 µM. Compound `CC1C(C)n2c(S)nc3cccc(c32)CN1CC1CC1` (stereo not drawn) came in with an IC50 of 13.4 µM. Still for that read-out and setting: the same measure for `CC(C)=CCN1CCn2c(=S)[nH]c3cc(Cl)cc(c32)C1`: 0.16 µM.

Another assay concerns MT4. In words: Effective concentration of compound required to achieve 50% protection of MT-4 cells against the cytopathic effect of HIV-1 number of experiments = 53. It is filed as functional, cell-based. To be noted: Homo sapiens. The method in brief:
as §1
Compound `CC(C)=CCN1Cc2cc(Cl)cc3nc(S)n(c23)C[C@H]1C` came in with an IC50 of 43 nM.

In another assay the test system is MT4. In words: Effective concentration of compound required to achieve 50% protection of MT-4 cells against the cytopathic effect of HIV-1 number of experiments = 8. It counts as functional, cell-based. The note with it: Homo sapiens. The method in brief:
as §1
Compound `CC(C)=CCN1Cc2cccc3nc(O)n(c23)C[C@H]1C` showed an IC50 of 3.32 µM. On the same count and under the same terms, the same measure for `CC(C)=CCN1C(C)Cn2c(=S)[nH]c3cccc(c32)C1C` (stereo not drawn): 0.042 µM.

Consider `Oc1nc2cccc3c2n1CC1CCCCN1C3` (stereo not drawn), for which the IC50 was above 250 µM.

Another assay concerns Human immunodeficiency virus 1. The description is as §2. It is filed as functional, organism-based, MT4. To be noted: Human immunodeficiency virus 1, MT4. The method in brief: as §1
Take `CCCC1CNCc2cccc3nc(O)n1c23` (stereo not drawn): the IC50 was above 250 µM. On the same count and under the same terms, the same measure for `CCCN1Cc2cccc3nc(O)n(c23)CC1=O`: above 250 µM. Same read-out and setting: the same measure for `CCCC1Cn2c(O)nc3cccc(c32)CN1` (stereo not drawn): above 250 µM. Same read-out and setting: the same measure for `CC(C)C1CNCc2cccc3nc(O)n1c23` (stereo not drawn): above 250 µM; for `C[C@@H]1Cn2c(O)nc3cc(Cl)cc(c32)CN1`: above 250 µM; for `S=c1[nH]c2cccc3c2n1-c1ccccc1N(CC1CC1)C3`: above 10 µM. As for `CC(C)[C@H]1Cn2c(O)nc3cccc(c32)CN1`, the IC50 was above 250 µM. Same read-out and setting: the same measure for `CC(C)=CCN1Cc2cc(Cl)cc3[nH]c(=O)n(c23)C[C@H]1C`: 0.18 µM; for `CCCC1CN(CCC)Cc2cccc3[nH]c(=O)n1c23` (stereo not drawn): above 180 µM; for `C=C(C)CN1Cc2cccc3[nH]c(=O)n(c23)C(CCC)C1` (stereo not drawn): 48.1 µM.

Turning to `C=C(C)CN1Cc2cccc3nc(O)n(c23)CC1CCC` (stereo not drawn), the IC50 is above 10 µM.

For `O=C1CCC2c3cc(Cl)cc4nc(S)n(c34)CCN12` (stereo not drawn), the 50% inhibitory concentration (IC50) was above 250 µM. In turn, `CC(C)=CCN1CCn2c(=S)[nH]c3ccc(Cl)c(c32)C1` showed a half-maximal inhibitory concentration (IC50) of 0.046 µM. `CC(C)=CCN1CCn2c(=O)[nH]c3ccc(Cl)c(c32)C1C` (stereo not drawn) registered a half-maximal inhibitory concentration (IC50) of 0.145 µM. The compound `CC(C)=CCN1Cc2cccc3[nH]c(=S)n(c23)C(C)C1C` (stereo not drawn) yielded an IC50 of 2.22 µM. Same read-out and setting: the same measure for `CC(C)=CCN1CCn2c(=S)[nH]c3ccc(Cl)c(c32)C1C` (stereo not drawn): 0.012 µM. The same measure, in the same setting: the same measure for `CC(C)=CCN1CCn2c(=O)[nH]c3cccc(c32)C1C` (stereo not drawn): 12.1 µM. Turning to `C=C(C)CN1Cc2cccc3[nH]c(=O)n(c23)C(C(C)C)C1` (stereo not drawn), half-maximal inhibition (IC50) was put at 12.6 µM.

Staying with this assay, now noted: mt4.
Regarding `CC(C)=CCN1CC(C)n2c(S)nc3cccc(c32)C1C` (stereo in doubt; 1bg), the midpoint of inhibition, the IC50, lay at 25.8 µM. The same measure, in the same setting: the same measure for `CC(C)=CCN1CC(C)n2c(S)nc3cccc(c32)C1C` (stereo in doubt; 1bh): above 10 µM.

The next assay has as its system MT4. The assay is described as follows: Effective concentration of compound required to achieve 50% protection of MT-4 cells against the cytopathic effect of HIV-1 number of experiments = 6. It is filed as functional, cell-based. To be noted: Homo sapiens. The method in brief:
as §1
As for `C[C@@H]1CN(CC2CC2)Cc2cc(Cl)cc3[nH]c(=S)n1c23`, the IC50 amounted to 2180 nM.

Another assay has as its system MT4. In words: Effective concentration of compound required to achieve 50% protection of MT-4 cells against the cytopathic effect of HIV-1 number of experiments = 24. It is filed as functional, cell-based. To be noted: Homo sapiens. The method in brief: as §1
On to `C=C(C)CN1Cc2cccc3[nH]c(=O)n(c23)CC1C` (stereo not drawn), for which inhibition was half-maximal at 34.7 µM (IC50).
